Assay results: ChEMBL document CHEMBL1140737, “Discovery of novel agonists and antagonists of the free fatty acid receptor 1 (FFAR1) using virtual screening” (J Med Chem, 2008)
Activity calls are given as the source filed them. No cut-off for these calls is given here.

Assays:
[1] = target: T1, Free fatty acid receptor 1 (Homo sapiens, UniProt O14842); test: Agonist activity at FFAR1 expressed in HEK-EM293 cells assessed as calcium influx by FLIPR assay; assay type: functional, cell-based; conditions: for Activity: HEK293
[2] = target: T1, Free fatty acid receptor 1; test: Activity at FFAR1 expressed in HEK-EM293 cells assessed as calcium influx relative to GW-9508 by FLIPR assay; assay type: functional, cell-based; set-up: concentration or dose not given beside the values; conditions: HEK293
[3] = target: T1, Free fatty acid receptor 1; test: Antagonist activity at FFAR1 expressed in HEK-EM293 cells assessed as inhibition calcium influx by FLIPR assay; assay type: functional, cell-based, HEK293
[4] = Antagonist activity at TRH receptor 1 expressed in HEK-EM293 cells assessed as inhibition of thyrotropin-releasing hormone-stimulated calcium influx at 30 uM by FLIPR assay; assay type: functional; conditions: HEK293
Procedure, shortened: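 HEK-EM 293 cells stably expressing TRH-R1, grown with 200 µg/mL hygromycin and loaded with Calcium4. Pre-incubated with compound, up to 30 µM, then stimulated with TRH. Inhibition of the FLIPR calcium response measured.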

[5] = target: T1, Free fatty acid receptor 1; test: Antagonist activity at FFAR1 expressed in HEK-EM293 cells assessed as linoleic acid-stimulated calcium influx after 30 mins by FLIPR assay; assay type: functional, cell-based; conditions: HEK293
[6] = target: T1, Free fatty acid receptor 1; test: Activity at FFAR1 expressed in HEK-EM293 cells assessed as calcium influx by FLIPR assay; assay type: functional, cell-based, HEK293
[7] = target: Free fatty acid receptor 1 (Homo sapiens, UniProt O14842, R183A); test: Activity at FFAR1 R183A mutant expressed in HEK-EM293 cells assessed as calcium influx by FLIPR assay; assay type: functional, cell-based, HEK293
Procedure, shortened: (§1)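 Mutant or wild-type FFAR1 cDNA transiently transfected (lipofectamine LTX/PLUS) into HEK-EM 293 cells. Cells seeded at 60 000/well one day before, then loaded with Calcium4 dye in HEPES (20 mM)-buffered HBSS. Intracellular calcium flux read by FLIPR after agonist addition; EC50 from concentration-response curves.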

[8] = target: Free fatty acid receptor 1 (Homo sapiens, UniProt O14842, N244A); test: Activity at FFAR1 N244A mutant expressed in HEK-EM293 cells assessed as calcium influx by FLIPR assay; assay type: functional, cell-based, HEK293; procedure, shortened: as §1
[9] = target: Free fatty acid receptor 1 (Homo sapiens, UniProt O14842, L186F); test: Activity at FFAR1 L186F mutant expressed in HEK-EM293 cells assessed as calcium influx by FLIPR assay; assay type: functional, cell-based, HEK293; procedure, shortened: as §1
[10] = target: Free fatty acid receptor 1 (Homo sapiens, UniProt O14842, H86F); test: Activity at FFAR1 H86F mutant expressed in HEK-EM293 cells assessed as calcium influx by FLIPR assay; assay type: functional, cell-based, HEK293; procedure, shortened: as §1
[11] = target: Free fatty acid receptor 1 (Homo sapiens, UniProt O14842, H137F); test: Activity at FFAR1 H137F mutant expressed in HEK-EM293 cells assessed as calcium influx by FLIPR assay; assay type: functional, cell-based, HEK293; procedure, shortened: as §1
Sequence of Free fatty acid receptor 1 (Homo sapiens, UniProt O14842, H137F) (O14842 whole entry H137F): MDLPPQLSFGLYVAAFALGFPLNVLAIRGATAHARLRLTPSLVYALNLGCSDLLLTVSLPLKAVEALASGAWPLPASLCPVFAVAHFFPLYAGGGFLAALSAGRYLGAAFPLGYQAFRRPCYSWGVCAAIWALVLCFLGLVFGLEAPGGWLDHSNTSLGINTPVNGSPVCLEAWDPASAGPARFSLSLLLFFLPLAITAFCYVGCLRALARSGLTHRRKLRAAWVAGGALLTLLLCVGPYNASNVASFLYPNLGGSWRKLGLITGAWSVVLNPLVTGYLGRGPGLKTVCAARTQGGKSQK

T1 sequence (O14842 whole entry): as the sequence (O14842 whole entry H137F) above, with F137H counted along it
Sequence of Free fatty acid receptor 1 (Homo sapiens, UniProt O14842, R183A) (O14842 whole entry R183A): as the sequence (O14842 whole entry H137F) above, with F137H, R183A counted along it
Sequence of Free fatty acid receptor 1 (Homo sapiens, UniProt O14842, L186F) (O14842 whole entry L186F): as the sequence (O14842 whole entry H137F) above, with F137H, L186F counted along it
Sequence of Free fatty acid receptor 1 (Homo sapiens, UniProt O14842, N244A) (O14842 whole entry N244A): as the sequence (O14842 whole entry H137F) above, with F137H, N244A counted along it
Sequence of Free fatty acid receptor 1 (Homo sapiens, UniProt O14842, H86F) (O14842 whole entry H86F): as the sequence (O14842 whole entry H137F) above, with H86F, F137H counted along it

| Compound | Activity [1] | Activity [2] [%] | EC50 [1] [µM] | other results |
| --- | --- | --- | --- | --- |
| O=C(Nc1ccc(OCc2ccccc2)cc1)c1cccc([N+](=O)[O-])c1 | inactive |  |  |  |
| O=C(O)c1ccc(NCc2ccc3c(c2)OCO3)cc1 |  | 50 | 24.6 |  |
| O=C(O)CCCCCN1C(=O)/C(=C\c2cccc3ccccc23)SC1=S |  | 100 | 12.2 |  |
| O=C(NCc1cccc(Oc2ccccc2)c1)c1ccc([N+](=O)[O-])cc1 |  |  |  | IC50 [3]: 2.8 µM; inhibition at 30 µM [4]: 30%; Activity [5]: Active |
| COC(=O)CSc1nnc(SCc2ccccc2)s1 |  | 41 | 16.7 |  |
| O=C(Nc1ccccc1)c1cccc(Oc2ccc([N+](=O)[O-])cc2)c1 |  |  |  | IC50 [3]: 5.3 µM |
| O=C(O)CCN1C(=O)/C(=C\c2c[nH]c3ccccc23)SC1=S | inactive |  |  |  |
| O=C(O)c1cccc(NCc2cccc(OCc3ccccc3)c2)c1 |  | 52 | 8.2 |  |
| O=C(O)c1ccc(NC(=O)c2ccc(C(=O)c3ccccc3)cc2)cc1 |  | 56 | 16.1 |  |
| COc1ccc(CNC(=O)[C@H](C)c2ccc([N+](=O)[O-])cc2)cc1 | inactive |  |  |  |
| O=C(O)CCCN1C(=O)/C(=C\c2ccc3c(c2)OCO3)SC1=S | Active |  |  |  |
| O=C(O)CCN1C(=O)/C(=C\c2cccc3ccccc23)SC1=S | inactive |  |  |  |
| O=C(O)CCCCCN1C(=O)/C(=C\c2cccs2)SC1=S |  | 59 | 7.6 | EC50 [6]: 6.6 µM; EC50 [7]: > 30 µM; EC50 [8]: > 30 µM; EC50 [9]: 3.2 µM; EC50 [10]: > 10 µM; EC50 [11]: 7.8 µM |
| O=C(O)CCCN1C(=O)/C(=C\c2ccco2)SC1=S |  | 44 | 16.8 |  |
| O=C(O)CSc1nnc(SCc2cccc3ccccc23)s1 |  | 100 | 3.6 | EC50 [6]: 1.8 µM; EC50 [7]: ≥ 100 µM; EC50 [8]: ≥ 100 µM; EC50 [9]: 0.97 µM; EC50 [10]: ≥ 100 µM; EC50 [11]: 4.3 µM |
| O=C(O)CCCN1C(=O)/C(=C\c2cccs2)SC1=S |  | 43 | 19 |  |
| COc1ccc(CSc2nnc(SCc3ccc(C(=O)O)cc3)s2)cc1 |  | 40 | 15.1 |  |
| C=CCOc1ccc(CNc2cccc(C(=O)O)c2)cc1 |  | 49 | 14.5 |  |
| O=C(c1ccccc1)c1ccc(NC(=O)c2ccccc2C(=O)O)cc1 | inactive |  |  |  |
| COc1ccc(CNC(=O)/C=C\c2ccc([N+](=O)[O-])cc2)cc1 | inactive |  |  |  |
| O=C(O)CCN1C(=O)/C(=C\c2ccncc2)SC1=S | inactive |  |  |  |
| O=C(O)CCCN1C(=O)/C(=C\c2ccc(F)cc2)SC1=S |  | 26 | 22.6 |  |
